From PMC8992012 (Bioorganic & medicinal chemistry, 2021)

Each compound was assayed on NF-κB (assay: NF-κB activation using THP1-Blue NF-κB cells). Conditions: Homo sapiens, 20 h, read-out: NF-κB SEAP Compound alone % Activation.
Assay type: cell-based, human
Outline: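 THP1-Blue NF-κB cells carry a stably integrated NF-κB-inducible SEAP. They were plated at 10^5 cells/well in RPMI with 10% FBS, penicillin, streptomycin and Normocin, then treated for 20 h with 5 μM test compound (0.5% DMSO final), alone or with LPS at 10 ng/mL. Supernatant SEAP was read colorimetrically at 630 nm. Signals were two-point normalized: baseline (vehicle or LPS) 100%, reference hit 200%.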

SMILES	activation at 5 µM [%]
Cc1ccc(C)c(-c2csc(NC(=O)c3cccc(C(=O)N4CCCCC4)c3)n2)c1 [Compound 45d, N-(4-(2,5-dimethylphenyl)thiazol-2-yl)-3-(piperidine-1-carbonyl)benzamide]	100
Cc1ccc(C)c(-c2csc(NC(=O)c3ccc(S(=O)(=O)NC4CCCCC4)cc3)n2)c1 [Compound 54e, 4-(N-cyclohexylsulfamoyl)-N-(4-(2,5-dimethylphenyl)thiazol-2-yl)benzamide]	100
CCCN1CCN(S(=O)(=O)c2ccc(C(=O)Nc3nc(-c4cc(C)ccc4C)cs3)cc2)CC1 [Compound 54k, N-(4-(2,5-dimethylphenyl)thiazol-2-yl)-4-((4-propylpiperazin-1-yl)sulfonyl)benzamide]	100

Same assay, conditions: compound alone, 5 μM, 20h

SMILES	NF-κB activity (in words, SAR text to Table 1)
C#CCN(C(=O)c1ccc(S(=O)(=O)N2CCCCC2)cc1)c1nc(-c2cc(C)ccc2C)cs1 [Compound 34d, N-(4-(2,5-dimethylphenyl)thiazol-2-yl)-4-(piperidin-1-ylsulfonyl)-N-(prop-2-yn-1-yl)benzamide]	inactive
Cc1ccc(C)c(-c2csc(NC(=O)c3ccc(S(=O)(=O)N4CCCCC4)cn3)n2)c1 [Compound 42a, N-(4-(2,5-dimethylphenyl)thiazol-2-yl)-5-(piperidin-1-ylsulfonyl)picolinamide]	loss of activity
Cc1ccc(C)c(-c2csc(NC(=O)c3ccc(S(=O)(=O)N4CCCCC4)nc3)n2)c1 [Compound 42b, N-(4-(2,5-dimethylphenyl)thiazol-2-yl)-6-(piperidin-1-ylsulfonyl)nicotinamide]	loss of activity
Cc1ccc(C)c(-c2csc(NC(=O)c3ccc(S(=O)(=O)N4CCCCC4)s3)n2)c1 [Compound 42c, N-(4-(2,5-dimethylphenyl)thiazol-2-yl)-5-(piperidin-1-ylsulfonyl)thiophene-2-carboxamide]	loss of activity
Cc1ccc(C)c(-c2csc(NC(=O)c3ccc(S(=O)(=O)N4CCCCC4)c(Cl)c3)n2)c1 [Compound 42d, 3-chloro-N-(4-(2,5-dimethylphenyl)thiazol-2-yl)-4-(piperidin-1-ylsulfonyl)benzamide]	retained NF-κB activity
Cc1ccc(C)c(-c2csc(NC(=O)c3ccc(S(=O)(=O)N4CCCCC4)c(Br)c3)n2)c1 [Compound 42e, 3-bromo-N-(4-(2,5-dimethylphenyl)thiazol-2-yl)-4-(piperidin-1-ylsulfonyl)benzamide]	retained NF-κB activity
Cc1ccc(C)c(-c2csc(NC(=O)c3ccc(S(=O)(=O)N4CCCCC4)c([N+](=O)[O-])c3)n2)c1 [Compound 42f, N-(4-(2,5-dimethylphenyl)thiazol-2-yl)-3-nitro-4-(piperidin-1-ylsulfonyl)benzamide]	decline in activity
COc1cc(C(=O)Nc2nc(-c3cc(C)ccc3C)cs2)ccc1S(=O)(=O)N1CCCCC1 [Compound 42g, N-(4-(2,5-dimethylphenyl)thiazol-2-yl)-3-methoxy-4-(piperidin-1-ylsulfonyl)benzamide]	decline in activity
Cc1ccc(C)c(-c2csc(NC(=O)c3ccc(S(=O)(=O)N4CCCCC4)cc3Cl)n2)c1 [Compound 42h, 2-chloro-N-(4-(2,5-dimethylphenyl)thiazol-2-yl)-4-(piperidin-1-ylsulfonyl)benzamide]	significantly dropped
Cc1ccc(C)c(-c2csc(NC(=O)c3ccc(S(=O)(=O)N4CCCCC4)cc3Br)n2)c1 [Compound 42i, 2-bromo-N-(4-(2,5-dimethylphenyl)thiazol-2-yl)-4-(piperidin-1-ylsulfonyl)benzamide]	significantly dropped
COc1cc(S(=O)(=O)N2CCCCC2)ccc1C(=O)Nc1nc(-c2cc(C)ccc2C)cs1 [Compound 42j, N-(4-(2,5-dimethylphenyl)thiazol-2-yl)-2-methoxy-4-(piperidin-1-ylsulfonyl)benzamide]	significantly dropped
Cc1ccc(C)c(-c2csc(NC(=O)c3ccc(S(=O)(=O)N4CCCCC4)c(N)c3)n2)c1 [Compound 42k, 3-amino-N-(4-(2,5-dimethylphenyl)thiazol-2-yl)-4-(piperidin-1-ylsulfonyl)benzamide]	decline in activity
Cc1ccc(C)c(-c2csc(NC(=O)c3ccc(SC4CCCCC4)cc3)n2)c1 [Compound 45a, 4-(cyclohexylthio)-N-(4-(2,5-dimethylphenyl)thiazol-2-yl)benzamide]	none of these modifications at site E was tolerated
Cc1ccc(C)c(-c2csc(NC(=O)c3ccc(S(=O)(=O)C4CCCCC4)cc3)n2)c1 [Compound 45b, 4-(cyclohexylsulfonyl)-N-(4-(2,5-dimethylphenyl)thiazol-2-yl)benzamide]	none of these modifications at site E was tolerated
Cc1ccc(C)c(-c2csc(NC(=O)c3ccc(C(=O)N4CCCCC4)cc3)n2)c1 [Compound 45c, N-(4-(2,5-dimethylphenyl)thiazol-2-yl)-4-(piperidine-1-carbonyl)benzamide]	none of these modifications at site E was tolerated
Cc1ccc(C)c(-c2csc(NC(=O)c3cccc(C(=O)N4CCCCC4)c3)n2)c1 [Compound 45d, N-(4-(2,5-dimethylphenyl)thiazol-2-yl)-3-(piperidine-1-carbonyl)benzamide]	none of these modifications at site E was tolerated

SMILES	NF-κB activity (in words, SAR text to Table 1)
Cc1ccc(C)c(-c2csc(NS(=O)(=O)c3ccc(C(=O)N4CCCCC4)cc3)n2)c1 [Compound 51, N-(4-(2,5-dimethylphenyl)thiazol-2-yl)-4-(piperidine-1-carbonyl)benzenesulfonamide]	inactive
CCCN(CC)S(=O)(=O)c1ccc(C(=O)Nc2nc(-c3cc(C)ccc3C)cs2)cc1 [Compound 54a, N-(4-(2,5-dimethylphenyl)thiazol-2-yl)-4-(N-ethyl-N-propylsulfamoyl)benzamide]	active
CCCN(CCC)S(=O)(=O)c1ccc(C(=O)Nc2nc(-c3cc(C)ccc3C)cs2)cc1 [Compound 54b, N-(4-(2,5-dimethylphenyl)thiazol-2-yl)-4-(N,N-dipropylsulfamoyl)benzamide]	active
CCCCN(CCCC)S(=O)(=O)c1ccc(C(=O)Nc2nc(-c3cc(C)ccc3C)cs2)cc1 [Compound 54c, 4-(N,N-dibutylsulfamoyl)-N-(4-(2,5-dimethylphenyl)thiazol-2-yl)benzamide]	lost activity
CCN(c1ccccc1)S(=O)(=O)c1ccc(C(=O)Nc2nc(-c3cc(C)ccc3C)cs2)cc1 [Compound 54d, N-(4-(2,5-dimethylphenyl)thiazol-2-yl)-4-(N-ethyl-N-phenylsulfamoyl)benzamide]	inactive
Cc1ccc(C)c(-c2csc(NC(=O)c3ccc(S(=O)(=O)NC4CCCCC4)cc3)n2)c1 [Compound 54e, 4-(N-cyclohexylsulfamoyl)-N-(4-(2,5-dimethylphenyl)thiazol-2-yl)benzamide]	inactive
Cc1ccc(C)c(-c2csc(NC(=O)c3ccc(S(=O)(=O)N4CCN(C(=O)OC(C)(C)C)CC4)cc3)n2)c1 [Compound 54f, tert-butyl 4-((4-((4-(2,5-dimethylphenyl)thiazol-2-yl)carbamoyl)phenyl)sulfonyl)piperazine-1-carboxylate]	inactive
CCOC1CCN(S(=O)(=O)c2ccc(C(=O)Nc3nc(-c4cc(C)ccc4C)cs3)cc2)CC1 [Compound 54g, N-(4-(2,5-dimethylphenyl)thiazol-2-yl)-4-((4-ethoxypiperidin-1-yl)sulfonyl)benzamide]	very potent
Cc1ccc(C)c(-c2csc(NC(=O)c3ccc(S(=O)(=O)N4CCNCC4)cc3)n2)c1 [Compound 54i, N-(4-(2,5-dimethylphenyl)thiazol-2-yl)-4-(piperazin-1-ylsulfonyl)benzamide]	inactive
CC(=O)N1CCN(S(=O)(=O)c2ccc(C(=O)Nc3nc(-c4cc(C)ccc4C)cs3)cc2)CC1 [Compound 54j, 4-((4-acetylpiperazin-1-yl)sulfonyl)-N-(4-(2,5-dimethylphenyl)thiazol-2-yl)benzamide]	inactive
CCCN1CCN(S(=O)(=O)c2ccc(C(=O)Nc3nc(-c4cc(C)ccc4C)cs3)cc2)CC1 [Compound 54k, N-(4-(2,5-dimethylphenyl)thiazol-2-yl)-4-((4-propylpiperazin-1-yl)sulfonyl)benzamide]	inactive
CCCC1CCN(S(=O)(=O)c2ccc(C(=O)Nc3nc(-c4cc(C)ccc4Br)cs3)cc2)CC1 [Compound 55, N-(4-(2-bromo-5-methylphenyl)thiazol-2-yl)-4-((4-propylpiperidin-1-yl)sulfonyl)benzamide]	retained NF-κB activity
CCCC#Cc1sc(NC(=O)c2ccc(S(=O)(=O)N3CCC(CCC)CC3)cc2)nc1-c1cc(C)ccc1C [Compound 57, N-(4-(2,5-dimethylphenyl)-5-(pent-1-yn-1-yl)thiazol-2-yl)-4-((4-propylpiperidin-1-yl)sulfonyl)benzamide]	significant loss of activity
CCCC#Cc1sc(NC(=O)c2ccc(S(=O)(=O)N3CCCCC3)cc2)nc1-c1cc(C)ccc1Br [Compound 60, N-(4-(2-bromo-5-methylphenyl)-5-(pent-1-yn-1-yl)thiazol-2-yl)-4-(piperidin-1-ylsulfonyl)benzamide]	retained NF-κB activity
CCCC#Cc1sc(NC(=O)c2ccc(S(=O)(=O)N3CCC(CCC)CC3)cc2)nc1-c1cc(C)ccc1Br [Compound 61, N-(4-(2-bromo-5-methylphenyl)-5-(pent-1-yn-1-yl)thiazol-2-yl)-4-((4-propylpiperidin-1-yl)sulfonyl)benzamide]	significant loss of activity

Same assay, conditions: in presence of LPS, compared to compound 1

SMILES	NF-κB induction in the presence of LPS (in words, Fig. 6)
Cc1ccc(N=[N+]=[N-])cc1-c1csc(NC(=O)c2ccc(S(=O)(=O)N3CCCCC3)cc2)n1 [Compound 63, N-(4-(5-azido-2-methylphenyl)thiazol-2-yl)-4-(piperidin-1-ylsulfonyl)benzamide]	retained activity
Cc1ccc(N=[N+]=[N-])c(-c2csc(NC(=O)c3ccc(S(=O)(=O)N4CCCCC4)cc3)n2)c1 [Compound 66, N-(4-(2-azido-5-methylphenyl)thiazol-2-yl)-4-(piperidin-1-ylsulfonyl)benzamide]	inactive
